From PubChem BioAssay
Rows were chosen to be rich in hits. Some 2.3% of all compounds tested hit in one or more screens of this group.
V1R ag counter – V1a receptor agonism, counter-screen for OXTR agonists | P37288 | CHO-V1R cells, Fluo-8 calcium fluorescence, agonist mode; 0% DMSO, 100% 3 nM vasopressin | activation, % at 3 µM | 0.25% of 320,000 active | AID 2797;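 active = activation above the mean activation of all tested compounds plus 3 SD, per screening run, cut at about 20% in these data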;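 note: signal is peak over basal fluorescence ratio across a 100 second FLIPR read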
OXTR agonist – agonists of human oxytocin receptor. P30559. CHO-OTR cells, Fluo-8 calcium fluorescence; normalized: DMSO 0%, oxytocin 100%. activation, % at 3 µM. 0.32% of 320,000 active. AID 2435;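 active = activation above the mean of all tested compounds plus 3 SD, cutoff set per screening run, cut at about 20% in these data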;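 note: peak over basal fluorescence ratio from a 100 s FLIPR kinetic read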
Target sequence (P30559 whole entry, looked up): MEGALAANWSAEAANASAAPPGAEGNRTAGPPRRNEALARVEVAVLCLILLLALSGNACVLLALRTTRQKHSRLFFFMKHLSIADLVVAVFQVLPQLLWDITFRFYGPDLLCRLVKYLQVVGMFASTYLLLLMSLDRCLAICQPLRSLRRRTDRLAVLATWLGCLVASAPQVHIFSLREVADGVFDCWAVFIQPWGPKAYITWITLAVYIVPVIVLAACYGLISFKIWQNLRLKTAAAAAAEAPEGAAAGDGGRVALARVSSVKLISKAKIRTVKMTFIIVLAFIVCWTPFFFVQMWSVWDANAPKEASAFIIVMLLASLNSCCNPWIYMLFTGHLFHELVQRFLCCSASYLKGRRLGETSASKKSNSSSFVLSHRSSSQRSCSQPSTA
TAAR1 ag – human TAAR1 agonism; Q96RJ0; CHO RD-HGA16 TAAR1, Fluo-8 calcium fluorescence; vehicle wells 0%, saturating PEA agonist 100%; activation, % at 3 µM; 0.99% of 360,000 active; AID 624467;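 active = activation above the mean activation of all test compounds in the run plus 3 SD, cut at about 38% in these data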
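Signal – calcium-sensitive Fluo-8 signal, excitation 470-495, emission 515-575 nm · System – RD-HGA16 (CHO) cells co-expressing Gα16 and hTAAR1 · Incubation – 17-24 h seeding, 75 min 37 °C dye, 30 min RT · Compound dosing – 3 µM single concentration · Repeats – no replicates (n 1)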
TAAR1 antagonist – antagonists of human TAAR1; AID 624466; CHO RD-HGA16 TAAR1, Fluo-8 calcium fluorescence, antagonist; 1.5% of 360,000 active; inhibition, % at 3 µM;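 active = inhibition above a per-plate cutoff, the mean inhibition of test compounds on that plate plus 3 SD, cut at about 49% in these data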;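 note: 0% = DMSO plus EC80 beta-PEA response and 100% = DMSO alone without agonist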
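Material: RD-HGA16 CHO cells with stable hTAAR1 and Gα16; Dosing: single nominal final test compound concentration of 3 µM; Schedule: seeding 17-24 h prior, 75-min 37 °C, 30-min RT dye loading; Detection: kinetic Fluo-8 calcium fluorescence measurement; Measure: % inhibition from peak post-agonist over basal fluorescence ratio; Benchmarks: vehicle and agonist controls.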
OXTR potentiate – human OXTR potentiation; CHO-OTR cells, Fluo-8 calcium fluorescence, potentiator mode; 0% = oxytocin EC15, 100% = EC100; 0.061% of 320,000 active; P30559; activation, % at 3 µM;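 active = activation above that plate's cutoff, the mean activation of tested compounds plus 3 SD, cut at about 6.6% in these data, passing the limit was not always enough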;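 note: 100% uses oxytocin at 75 nM as the full agonist control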
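Assay system: CHO cell line stably expressing human OTR | Also added: Oxytocin at about EC15, sub-maximal agonist stimulus | Times: Compound 6 min at room temperature before oxytocin, 100 s read | Measured by: Fluo-8 intracellular calcium fluorescence, ex 470-495, em 515-575 nm | Controls: EC15 oxytocin alone as 0%, 75 nM oxytocin as 100%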
* = called active by the depositor; . = not tested or not shown.

SMILES	V1R ag counter	OXTR agonist	TAAR1 ag	TAAR1 antagonist	OXTR potentiate
CCC(=O)N1Cc2cc(C(=O)Nc3nccs3)nc(-c3cccc(-c4ccccc4OC)c3)c2[C@H]1CCO	.	.	14	57*	.
O=C(Nc1ccc(Cl)c(Cl)c1)C1=Cc2ccccc2OC1	4	0	9	60*	-28
CN1CCN(CC(=O)N/N=C\c2c[nH]c3ccccc23)CC1	2	1	0	-12	-9
O=C(COc1ccc(C(=O)c2ccc(F)cc2)cc1)Nc1cccc(S(=O)(=O)N2CCOCC2)c1	9	12	12	62*	-11
CC(=O)Nc1cc2c(cc1C(C)=O)OCCO2	0	0	4	-12	-6
O=C(c1ccc2c(=O)n(Cc3ccccc3)c(=S)[nH]c2c1)N1CCCC1	3	2	6	-18	-2
Cc1ccc(NC(=O)c2cc(-c3cccs3)nc3ccccc23)nc1	-1	-2	10	53*	-6
C=CCN1CCc2c(cc(O)c(O)c2Cl)C(c2ccccc2)C1 (centres undefined)	1	-1	-2	-24	4
O=C(COC(=O)/C=C/c1ccco1)NCc1ccco1	0	-1	1	16	-2
CCOC(=O)c1ccccc1NC(=O)COC(=O)C(CC)Oc1ccccc1 (centres undefined)	.	.	0	14	.
CCOc1ccc(-c2nc(CSCC(=O)N3CCN(c4cccc(OC)c4)CC3)c(C)o2)cc1	9	7	5	51*	-7
CC(C)C(=O)N=c1sc2cccc(F)c2n1C	-2	-3	-2	-5	-8
CCOC(=O)C(Sc1nn(C)c(=S)s1)C(C)=O (centres undefined)	-1	1	10	-19	-2
COc1ccccc1CN1CC(C(=O)NCCN(C)CCc2ccccc2)CCC1=O (centres undefined)	0	0	39*	-24	10
CCCCCCCCCCCCN1[C@@H](CC(=O)OC)c2cc(C(F)(F)F)ccc2S1(=O)=O	2	1	4	5	-6
CCN(C(=O)COC(=O)c1ccccc1NCCO)C1CCS(=O)(=O)C1 (centres undefined)	-1	0	1	-14	-3
CC(C)c1nnc(N2C(=O)C(O)=C(C(=O)c3cccs3)C2c2ccccc2)s1 (centres undefined)	.	.	40*	25	.
O=C(CCN1CCN(CCO)CC1)Nc1ccc(C2CCCC2)cc1	0	0	2	-10	-8
CC(NS(=O)(=O)c1ccc(OCC(=O)Nc2cccc([N+](=O)[O-])c2)cc1)c1ccccc1 (centres undefined)	10	14	15	60*	-10
O=C(CCN1C(=O)/C(=C/c2cccs2)SC1=S)Nc1ccccn1	5	2	33	50*	-9
CN(c1ccccc1)S(=O)(=O)c1cccc(C(=O)Nc2cccc(C(=O)NC3CC3)c2)c1	.	.	11	17	.
O=[N+]([O-])c1ccccc1CCc1ccccc1[N+](=O)[O-]	.	.	34	50*	.
C=CCC[C@H](Cc1ccc(F)cc1)C(=O)OC[C@H](Cc1c[nH]c2ccccc12)NC(=O)[C@@H](CC=C)CC(=O)N[C@H](CO)Cc1ccccc1	0	0	14	57*	-8
CC(C)Cc1ccc(C(C)NC(=O)Cc2ccc(S(=O)(=O)N3CCOCC3)s2)cc1 (centres undefined)	15	15	38*	45	-8
C=CC[C@H](CC(=O)NCCO)C(=O)N[C@H](COC(=O)[C@@H](CC=C)CC(=O)OC(C)(C)C)Cc1c[nH]c2ccccc12	0	0	10	34	-3
SMILES	V1R ag counter	OXTR agonist	TAAR1 ag	TAAR1 antagonist	OXTR potentiate
Cc1ccc(C2C(C#N)=C(N)SC(N)=C2C#N)c(C)c1	21*	20*	.	.	-24
Cc1c(NC(=O)Nc2ccc(C(C)C)cc2)c(=O)n(-c2ccccc2)n1C	2	1	4	7	-1
NC(=O)c1ccccc1OCC(=O)N1CCC(Cc2ccccc2)CC1	10	19	12	8	-10
CCCCN1C(=O)C(CC(=O)NCCc2ccccn2)CC(C(=O)N(C(C)C)C(C)C)=C1C (centres undefined)	.	.	42*	-15	.
Cc1cc(C)c(NC(=O)CN(C)CC(=O)Nc2cccc(S(=O)(=O)N(C)c3ccccc3)c2)c(C)c1	6	1	44*	89*	-7
CN(CC(=O)Nc1cccc(F)c1)CC(=O)Nc1cccc(S(=O)(=O)N(C)c2ccccc2)c1	.	.	26	63*	.
O=C(N/N=C\c1cn(-c2ccccc2)nc1-c1ccccc1)c1ccc2c(c1)OCO2	0	-2	10	55*	-17
CC(=O)c1ccc(NC(=O)c2ccc3snnc3c2)cc1	3	1	3	-4	-4
O=C(Nc1ccc(Cl)cc1)Nc1cccnc1	10	9	48*	40	-1
N#Cc1ccccc1CSc1ccc(-c2nc3ccccc3[nH]2)cn1	5	10	13	50*	-10
O=C(Nc1cccc(C(F)(F)F)c1)c1ccc(Cn2cc(Br)cn2)o1	12	14	57*	54*	-8
CCOc1ccc(NCCC#N)cc1	1	1	14	5	1
CS(=O)(=O)Nc1cccc(NC(=O)c2cccc3c(-c4ccc(F)c(F)c4)coc23)c1	.	.	1	64*	.
Cc1ccc(S(=O)(=O)N2CCC(=O)N(C(CO)Cc3ccccc3)CC2)cc1 (centres undefined)	1	4	4	-5	-3
Cc1ccc(S(=O)(=O)N2CC3(O)CN(C(=O)OC(C)C)N(C(=O)OC(C)C)CC3(OC(=O)NCc3ccccc3)C2)cc1 (centres undefined)	.	.	9	60*	.
Cc1ccc(C)c(OCC(=O)NNC(=O)c2ccc(=O)[nH]c2)c1	-1	-1	-1	3	-3
C/C=C/c1ccc(OCC(O)CNCC(c2ccc(OC)cc2)N(C)C)c(OC)c1 (centres undefined)	2	-1	-2	1	2
CCOC(=O)C1=C(COC(=O)/C=C/c2ccc(F)cc2)NC(=O)NC1C (centres undefined)	.	.	18	55*	.
O=[N+]([O-])c1ccc(-c2ccc(/C=N/Nc3nc(N4CCCCC4)nc(N4CCCCC4)n3)o2)cc1	.	.	10	-5	.
O=[N+]([O-])c1ccc(/C=N/Nc2nc(NCc3ccccc3)nc(N3CCOCC3)n2)cc1	-1	-2	2	-1	2
CCC(CO)Oc1cc(NCc2cccc(Cl)c2)c2ncn(C(C)C)c2c1 (centres undefined)	1	2	.	.	-5
C[C@]12c3[nH]c4ccc(Cl)cc4c3CCN1C(=O)[C@@H](CC(=O)NCC13CC4CC(CC(C4)C1)C3)C[C@@H]2C(=O)N1CCOCC1	.	.	9	38	.
CC1CCN(C(=O)CSc2nc3cccnc3n2C)CC1	1	-1	2	4	-10
COc1ccccc1-c1nc(C(=O)NCC2CCCO2)cc2c1[nH]c1ccccc12 (centres undefined)	0	2	.	.	-8
